Data published in ChEMBL document CHEMBL1275408, “A chemical genomic screen in Saccharomyces cerevisiae reveals a role for diphthamidation of translation elongation factor 2 in inhibition of protein synthesis by sordarin” (2008).
The source made the active and inactive calls. The calls are words filed in the database; no cut-off is given here.

How the values were obtained:
Saccharomyces cerevisiae [1] = assay: Antifungal activity against Saccharomyces cerevisiae BY4741 harboring SUR2 YDR297W mutant gene by spectrophotometry; type: functional
In short: (§1)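 Haploid MATa BY4741 KanMX4 deletion strains pinned from frozen stocks into YPD + G418 (150 mg/liter), grown 3 days at 28°C to confluence, then pin-replicated into SC liquid with no drug or sordarin derivative GM193663 (2 ng/ml sensitivity; 62.5 ng/ml resistance). 28°C, OD595 read every 24 h for 5 days; growth scored relative to wild type on same plate and to untreated mutant.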

Saccharomyces cerevisiae [2] = assay: Antifungal activity against Saccharomyces cerevisiae BY4741 harboring RPL1B YGL135W mutant gene by spectrophotometry; type: functional; in short: as §1
Saccharomyces cerevisiae [3] = assay: Antifungal activity against Saccharomyces cerevisiae BY4741 harboring FMP35 YIL157C mutant gene by spectrophotometry; type: functional
In short: (§2)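 Screen of BY4741 KanMX4 deletion strains pre-grown 3 days at 28°C in YPD with G418 (150 mg/liter), then pinned into liquid SC containing GM193663. The sensitivity screen used 2 ng/ml; the resistance screen used 62.5 ng/ml, with validation at 62.5, 125 and 500 ng/ml. OD595 was read every 24 h over 5 days at 28°C. Growth was scored relative to wild type and to drug-free controls. Retests were at least in duplicate.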

Saccharomyces cerevisiae [4] = assay: Antifungal activity against Saccharomyces cerevisiae BY4741 harboring YDR008C mutation by spectrophotometry; type: functional; in short: as §1
Saccharomyces cerevisiae [5] = assay: Antifungal activity against Saccharomyces cerevisiae BY4741 harboring ADY3 YDL239C mutant gene by spectrophotometry; type: functional; in short: as §2
Saccharomyces cerevisiae [6] = assay: Antifungal activity against Saccharomyces cerevisiae BY4741 harboring SPS1 YDR523C mutant gene assessed as reduction in fungal growth at 2 ng/ml by spectrophotometry; type: functional, organism-based
In short: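 Deletion strains (BY4741 background) pre-grown 3 days at 28°C in YPD + G418 (150 mg/liter), then pin-replicated into SC liquid containing 2 ng/ml GM193663 or no drug. 28°C, OD595 every 24 h over 5 days; growth scored against wild type on same plate and against drug-free mutant control; hits retested at least in duplicate at 2 ng/ml.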

Saccharomyces cerevisiae [7] = assay: Antifungal activity against Saccharomyces cerevisiae BY4741 harboring DOC1 YGL240W mutant gene by spectrophotometry; type: functional; in short: as §2
Saccharomyces cerevisiae [8] = assay: Antifungal activity against Saccharomyces cerevisiae BY4741 harboring YHL041W mutation in unknown gene by spectrophotometry; type: functional
In short: (§3)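 Deletion strains from the nonessential haploid MATa BY4741 collection (KanMX4 replacement) were grown in YPD with G418 at 28°C for 3 days, then pinned into liquid SC with or without sordarin derivative GM193663 (2 ng/ml for sensitivity, 62.5 ng/ml for resistance). Cultures were kept at 28°C and read at OD595 every 24 h for 5 days. Growth was scored against wild type on the same plate and against the drug-free control. Hits were retested at least in duplicate.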

Saccharomyces cerevisiae [9] = assay: Antifungal activity against Saccharomyces cerevisiae BY4741 harboring YER087W mutation in unknown gene by spectrophotometry; type: functional; in short: as §3
Saccharomyces cerevisiae [10] = assay: Antifungal activity against Saccharomyces cerevisiae BY4741 harboring RPS18A YDR450W mutant gene by spectrophotometry; type: functional; in short: as §1
Saccharomyces cerevisiae [11] = assay: Antifungal activity against Saccharomyces cerevisiae BY4741 harboring YDR042C mutation in unknown gene by spectrophotometry; type: functional; in short: as §3
Saccharomyces cerevisiae [12] = assay: Antifungal activity against Saccharomyces cerevisiae BY4741 harboring MRP21 YBL090W mutant gene by spectrophotometry; type: functional; in short: as §2
Saccharomyces cerevisiae [13] = assay: Antifungal activity against Saccharomyces cerevisiae BY4741 harboring ARN1 YHL040C mutant gene by spectrophotometry; type: functional; in short: as §2
Saccharomyces cerevisiae [14] = assay: Antifungal activity against Saccharomyces cerevisiae BY4741 harboring RPL16B YNL069C mutant gene by spectrophotometry; type: functional; in short: as §1
Saccharomyces cerevisiae [15] = assay: Antifungal activity against Saccharomyces cerevisiae BY4741 harboring deletion mutation in dph4 gene at 300 to 500 ng/ml after 24 hrs by liquid growth assay; type: functional
Saccharomyces cerevisiae [16] = assay: Antifungal activity against Saccharomyces cerevisiae BY4741 harboring deletion mutation in dph2 gene at 100 ng/ml by plate assay; type: functional, organism-based
In short: (§4)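 Spot test on solid SC glucose plates with or without 100 ng/ml sordarin. Drops of 10^5 cells plus 10-fold serial dilutions of each dph deletion strain were spotted alongside the parental strain. Plates were incubated at 28°C for 6 days and imaged every 24 h.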

Saccharomyces cerevisiae [17] = assay: Antifungal activity against Saccharomyces cerevisiae BY4741 harboring PUF3 YLL013C mutant gene by spectrophotometry; type: functional; in short: as §1
Saccharomyces cerevisiae [18] = assay: Antifungal activity against Saccharomyces cerevisiae BY4741 harboring STE1 YDR410C mutant gene by spectrophotometry; type: functional; in short: as §1
Saccharomyces cerevisiae [19] = assay: Antifungal activity against Saccharomyces cerevisiae BY4741 harboring DHH1 YDL160C mutant gene by spectrophotometry; type: functional; in short: as §2
Saccharomyces cerevisiae [20] = assay: Antifungal activity against Saccharomyces cerevisiae BY4741 harboring YHR151C mutation in unknown gene by spectrophotometry; type: functional; in short: as §3
Saccharomyces cerevisiae [21] = assay: Antifungal activity against Saccharomyces cerevisiae BY4741 harboring MUP3 YHL036W mutant gene by spectrophotometry; type: functional; in short: as §1
Saccharomyces cerevisiae [22] = assay: Antifungal activity against Saccharomyces cerevisiae BY4741 harboring YLR125W mutation in unknown gene by spectrophotometry; type: functional; in short: as §3
Saccharomyces cerevisiae [23] = assay: Antifungal activity against Saccharomyces cerevisiae BY4741 harboring FYV1 YDR024W mutant gene by spectrophotometry; type: functional; in short: as §2
Saccharomyces cerevisiae [24] = assay: Antifungal activity against Saccharomyces cerevisiae BY4741 harboring deletion mutation in dph3 gene at 100 ng/ml by plate assay; type: functional, organism-based; in short: as §4
Saccharomyces cerevisiae [25] = assay: Antifungal activity against Saccharomyces cerevisiae BY4741 harboring YGR228W mutation in unknown gene by spectrophotometry; type: functional; in short: as §3
Saccharomyces cerevisiae [26] = assay: Antifungal activity against Saccharomyces cerevisiae BY4741 harboring KTR7 YIL085C mutant gene by spectrophotometry; type: functional; in short: as §2
Saccharomyces cerevisiae [27] = assay: Antifungal activity against Saccharomyces cerevisiae BY4741 harboring CNM67 YNL225C mutant gene assessed as reduction in fungal growth at 2 ng/ml by spectrophotometry; type: functional, organism-based
In short: (§5)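 Haploid BY4741 KanMX4 deletion strains pre-grown in YPD with G418 (150 mg/liter) for 3 days at 28°C. They were then pin-replicated into liquid SC with sordarin derivative GM193663 at 2 ng/ml, or without drug. Plates were incubated at 28°C and OD595 read every 24 h for 5 days. Growth was scored against wild type on the same plate and against the drug-free mutant. Hits were retested at least in duplicate.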

Saccharomyces cerevisiae [28] = assay: Antifungal activity against Saccharomyces cerevisiae BY4741 harboring RAM1 YDL090C mutant gene by spectrophotometry; type: functional; in short: as §1
Saccharomyces cerevisiae [29] = assay: Antifungal activity against Saccharomyces cerevisiae BY4741 harboring ECM3 YOR092W mutant gene by spectrophotometry; type: functional; in short: as §2
Saccharomyces cerevisiae [30] = assay: Antifungal activity against Saccharomyces cerevisiae BY4741 harboring THI20 YOL055C mutant gene by spectrophotometry; type: functional; in short: as §1
Saccharomyces cerevisiae [31] = assay: Antifungal activity against Saccharomyces cerevisiae BY4741 harboring RPL12B YDR418W mutant gene by spectrophotometry; type: functional; in short: as §1
Saccharomyces cerevisiae [32] = assay: Antifungal activity against Saccharomyces cerevisiae BY4741 harboring EAF3 YPR023C mutant gene by spectrophotometry; type: functional; in short: as §2
Saccharomyces cerevisiae [33] = assay: Antifungal activity against Saccharomyces cerevisiae BY4741 harboring AFG3 YER017C mutant gene assessed as reduction in fungal growth at 2 ng/ml by spectrophotometry; type: functional, organism-based; in short: as §5
Saccharomyces cerevisiae [34] = assay: Antifungal activity against Saccharomyces cerevisiae BY4741 harboring COQ1 YBR003W mutant gene by spectrophotometry; type: functional; in short: as §2

With CO[C@H]1[C@@H](O)[C@H](O)[C@H](OC[C@@]23C[C@@H]4[C@H](C)CC[C@H]4[C@@]4(C=O)CC2C=C(C(C)C)[C@@]34C(=O)O)O[C@@H]1C [SORDARIN] the MIC (Saccharomyces cerevisiae [1]) was > 0.0625 µg/mL, the MIC (Saccharomyces cerevisiae [2]) was > 0.5 µg/mL and the MIC (Saccharomyces cerevisiae [3]) was > 0.5 µg/mL. For the same compound, the MIC (Saccharomyces cerevisiae [4]) was > 0.5 µg/mL, the MIC (Saccharomyces cerevisiae [5]) was > 0.0625 µg/mL and the Activity (Saccharomyces cerevisiae [6]) was “Active”. The MIC (Saccharomyces cerevisiae [7]) was > 0.5 µg/mL, the MIC (Saccharomyces cerevisiae [8]) was > 0.5 µg/mL and the MIC (Saccharomyces cerevisiae [9]) was > 0.5 µg/mL. The MIC (Saccharomyces cerevisiae [10]) was > 0.0625 µg/mL, the MIC (Saccharomyces cerevisiae [11]) was > 0.125 µg/mL and the MIC (Saccharomyces cerevisiae [12]) was > 0.5 µg/mL. The MIC (Saccharomyces cerevisiae [13]) was > 0.5 µg/mL, the MIC (Saccharomyces cerevisiae [14]) was > 0.125 µg/mL and the Activity (Saccharomyces cerevisiae [15]) was 50%. The MIC (Saccharomyces cerevisiae [16]) was “inactive”, the MIC (Saccharomyces cerevisiae [17]) was > 0.5 µg/mL and the MIC (Saccharomyces cerevisiae [18]) was > 0.125 µg/mL. The MIC (Saccharomyces cerevisiae [19]) was > 0.125 µg/mL, the MIC (Saccharomyces cerevisiae [20]) was > 0.5 µg/mL and the MIC (Saccharomyces cerevisiae [21]) was > 0.5 µg/mL. For the same compound, the MIC (Saccharomyces cerevisiae [22]) was > 0.125 µg/mL, the MIC (Saccharomyces cerevisiae [23]) was > 0.5 µg/mL and the MIC (Saccharomyces cerevisiae [24]) was “inactive”. For the same compound, the MIC (Saccharomyces cerevisiae [25]) was > 0.5 µg/mL, the MIC (Saccharomyces cerevisiae [26]) was > 0.5 µg/mL and the Activity (Saccharomyces cerevisiae [27]) was “Active”. The MIC (Saccharomyces cerevisiae [28]) was > 0.5 µg/mL, the MIC (Saccharomyces cerevisiae [29]) was > 0.125 µg/mL and the MIC (Saccharomyces cerevisiae [30]) was > 0.5 µg/mL. For the same compound, the MIC (Saccharomyces cerevisiae [31]) was > 0.5 µg/mL, the MIC (Saccharomyces cerevisiae [32]) was > 0.5 µg/mL and the Activity (Saccharomyces cerevisiae [33]) was “Active”. The MIC (Saccharomyces cerevisiae [34]) was > 0.5 µg/mL.
